In ChEMBL document CHEMBL4270565, “Design, synthesis and antimicrobial evaluation of propylene-tethered ciprofloxacin-isatin hybrids” (Eur J Med Chem, 2018):
In brackets after ≈: the same amount, converted by molar mass.

What was measured:
Proteus vulgaris = test: Antibacterial activity against Proteus vulgaris ATCC 29905 after 18 to 24 hrs by two-fold serial dilution method; type: functional
Procedure, shortened: (§1)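 Agar two-fold dilution MIC. Compounds were dissolved in 0.1 N NaOH and water, then serially diluted in melted Mueller-Hinton agar, with top concentrations starting at 128. Plates were inoculated at about 10 cfu and incubated at 35 °C for 18–24 h. MIC was taken as the lowest concentration giving 90% inhibition of growth.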

Morganella morganii = test: Antibacterial activity against Morganella morganii ATCC 25830 after 18 to 24 hrs by two-fold serial dilution method; type: functional; procedure, shortened: as §1
Serratia marcescens = test: Antibacterial activity against Serratia marcescens ATCC 21074 after 18 to 24 hrs by two-fold serial dilution method; type: functional; procedure, shortened: as §1
[1] = system: Acinetobacter calcoaceticus; test: Antibacterial activity against Acinetobacter calcoaceticus ATCC 19606 after 18 to 24 hrs by two-fold serial dilution method; type: functional; procedure, shortened: as §1
Enterococcus faecalis [2] = test: Antibacterial activity against Enterococcus faecalis ATCC 29212 after 18 to 24 hrs by two-fold serial dilution method; type: functional; procedure, shortened: as §1
Staphylococcus aureus [3] = test: Antibacterial activity against methicillin-sensitive Staphylococcus aureus ATCC 29213 after 18 to 24 hrs by two-fold serial dilution method; type: functional
Procedure, shortened: (§2)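 Agar two-fold serial dilution in Mueller-Hinton agar. Strains came from the Chinese Center for Disease Control and Prevention. Compounds were dissolved in 0.1 N NaOH and water, then diluted in melted agar to final levels stepping down from 128. Plates were inoculated with bacterial cfu and incubated at 35 C for 18–24 h. MIC is the lowest concentration giving 90% growth inhibition.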

Escherichia coli [4] = test: Antibacterial activity against extended-spectrum beta-lactamase deficient Escherichia coli ATCC 25922 after 18 to 24 hrs by two-fold serial dilution method; type: functional; procedure, shortened: as §1
Enterococcus faecium [5] = test: Antibacterial activity against Enterococcus faecium ATCC 700221 after 18 to 24 hrs by two-fold serial dilution method; type: functional; procedure, shortened: as §1
Klebsiella pneumoniae [6] = test: Antibacterial activity against extended-spectrum beta-lactamase harboring Klebsiella pneumoniae ATCC 700603 after 18 to 24 hrs by two-fold serial dilution method; type: functional; procedure, shortened: as §2
Citrobacter freundii = test: Antibacterial activity against extended-spectrum beta-lactamase harboring Citrobacter freundii ATCC 43864 after 18 to 24 hrs by two-fold serial dilution method; type: functional; procedure, shortened: as §2
Staphylococcus aureus [7] = test: Antibacterial activity against methicillin-resistant Staphylococcus aureus ATCC 33591 after 18 to 24 hrs by two-fold serial dilution method; type: functional; procedure, shortened: as §2
[8] = system: Staphylococcus epidermidis; test: Antibacterial activity against methicillin-sensitive Staphylococcus epidermidis ATCC 12228 after 18 to 24 hrs by two-fold serial dilution method; type: functional; procedure, shortened: as §1
Enterococcus faecium [9] = test: Antibacterial activity against Enterococcus faecium 13-7 after 18 to 24 hrs by two-fold serial dilution method; type: functional; procedure, shortened: as §1
[10] = system: Mycobacterium tuberculosis; test: Antimycobacterial activity against Mycobacterium tuberculosis H37Rv after 7 days; type: functional; conditions: 168 h
Procedure, shortened: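 Rapid direct susceptibility test in 48-well plates. Two-fold dilutions of compound from DMSO stocks were mixed with an equal volume of bacterial suspension. Medium-only wells served as growth controls and water-only wells as no-growth controls. Plates were sealed and held at 37 C in a humid box, and controls were checked at 3 days. MIC (90% growth inhibition) was read visually by high-magnification observation of the cells and re-read at 7 days.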

[11] = Cytotoxicity against African green monkey Vero cells assessed as reduction in cell viability after 72 hrs by MTT assay; type: cell-based; conditions: chlorocebus sabaeus
Procedure, shortened: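 VERO cells were kept in MEM with Earle's salts and 10% FBS at 37 °C, 5% CO2. They were seeded in 96-well plates and allowed to recover for 24 h. Cells were then exposed to compounds in DMSO over a series from 1000 down to 4 for 72 h. Viability was read by MTT, and CC50 was calculated by Bliss analysis.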

Enterococcus faecalis [12] = test: Antibacterial activity against Enterococcus faecalis ATCC 51299 after 18 to 24 hrs by two-fold serial dilution method; type: functional; procedure, shortened: as §1
[13] = system: Stenotrophomonas maltophilia; test: Antibacterial activity against Stenotrophomonas maltophilia ATCC 13636 after 18 to 24 hrs by two-fold serial dilution method; type: functional; procedure, shortened: as §1
Enterobacter cloacae = test: Antibacterial activity against Enterobacter cloacae ATCC 43560 after 18 to 24 hrs by two-fold serial dilution method; type: functional
Klebsiella pneumoniae [14] = test: Antibacterial activity against extended-spectrum beta-lactamase deficient Klebsiella pneumoniae 15-2 after 18 to 24 hrs by two-fold serial dilution method; type: functional; procedure, shortened: as §1
Escherichia coli [15] = test: Antibacterial activity against extended-spectrum beta-lactamase harboring Escherichia coli ATCC 35218 after 18 to 24 hrs by two-fold serial dilution method; type: functional; procedure, shortened: as §2
Providencia rettgeri = test: Antibacterial activity against Providencia rettgeri ATCC 31052 after 18 to 24 hrs by two-fold serial dilution method; type: functional; procedure, shortened: as §1
Pseudomonas aeruginosa = test: Antibacterial activity against Pseudomonas aeruginosa ATCC 27853 after 18 to 24 hrs by two-fold serial dilution method; type: functional; procedure, shortened: as §1
Klebsiella aerogenes = test: Antibacterial activity against Enterobacter aerogenes ATCC 13048 after 18 to 24 hrs by two-fold serial dilution method; type: functional; procedure, shortened: as §1
[16] = system: Staphylococcus epidermidis; test: Antibacterial activity against methicillin-resistant Staphylococcus epidermidis 13-3 after 18 to 24 hrs by two-fold serial dilution method; type: functional; procedure, shortened: as §2
Proteus mirabilis = test: Antibacterial activity against Proteus mirabilis 13-1 after 18 to 24 hrs by two-fold serial dilution method; type: functional; procedure, shortened: as §1

| Structure (SMILES) | MIC90 (Proteus vulgaris) [µg/mL] | MIC90 (Morganella morganii) [µg/mL] | MIC90 (Serratia marcescens) [µg/mL] | MIC90 [1] [µg/mL] | MIC90 (Enterococcus faecalis [2]) [µg/mL] | MIC90 (Staphylococcus aureus [3]) [µg/mL] | MIC90 (Escherichia coli [4]) [µg/mL] | MIC90 (Enterococcus faecium [5]) [µg/mL] | MIC90 (Klebsiella pneumoniae [6]) [µg/mL] | MIC90 (Citrobacter freundii) [µg/mL] | MIC90 (Staphylococcus aureus [7]) [µg/mL] | MIC90 [8] [µg/mL] | MIC90 (Enterococcus faecium [9]) [µg/mL] | MIC90 [10] [µg/mL] | MIC90 (Enterococcus faecalis [12]) [µg/mL] | MIC90 [13] [µg/mL] | MIC90 (Enterobacter cloacae) [µg/mL] | MIC90 (Klebsiella pneumoniae [14]) [µg/mL] | MIC90 (Escherichia coli [15]) [µg/mL] | MIC90 (Providencia rettgeri) [µg/mL] | other results |
| --- | --- | --- | --- | --- | --- | --- | --- | --- | --- | --- | --- | --- | --- | --- | --- | --- | --- | --- | --- | --- | --- |
| CO/N=C1\C(=O)N(CCCN2CCN(c3cc4c(cc3F)c(=O)c(C(=O)OCCCN3C(=O)/C(=N/OC)c5cc(C)ccc53)cn4C3CC3)CC2)c2ccc(C)cc21 | 32 (≈ 40.4 µM) | 64 (≈ 80.8 µM) | 32 (≈ 40.4 µM) | 64 (≈ 80.8 µM) | 32 (≈ 40.4 µM) | 32 (≈ 40.4 µM) | 8 (≈ 10.1 µM) | 128 (≈ 162 µM) | 32 (≈ 40.4 µM) | 32 (≈ 40.4 µM) | 32 (≈ 40.4 µM) | 16 (≈ 20.2 µM) | > 128 | 25 (≈ 31.6 µM) | 128 (≈ 162 µM) | 64 (≈ 80.8 µM) | 16 (≈ 20.2 µM) | 16 (≈ 20.2 µM) | 16 (≈ 20.2 µM) | 32 (≈ 40.4 µM) | CC50 at 72 h [11]: 16 µg/mL (≈ 20.2 µM); MIC90 (Pseudomonas aeruginosa): 32 µg/mL (≈ 40.4 µM); MIC90 (Klebsiella aerogenes): 32 µg/mL (≈ 40.4 µM); MIC90 [16]: 64 µg/mL (≈ 80.8 µM); MIC90 (Proteus mirabilis): 64 µg/mL (≈ 80.8 µM) |
| CCO/N=C1\C(=O)N(CCCN2CCN(c3cc4c(cc3F)c(=O)c(C(=O)O)cn4C3CC3)CC2)c2ccccc21 | ≤ 0.03 | 0.03 (≈ 0.0534 µM) | 0.125 (≈ 0.223 µM) | 1 (≈ 1.78 µM) | 1 (≈ 1.78 µM) | 0.25 (≈ 0.445 µM) | ≤ 0.03 | 8 (≈ 14.2 µM) | 0.5 (≈ 0.89 µM) | ≤ 0.03 | 0.25 (≈ 0.445 µM) | 0.25 (≈ 0.445 µM) | 32 (≈ 57 µM) | 0.78 (≈ 1.39 µM) | 1 (≈ 1.78 µM) | 0.125 (≈ 0.223 µM) | 0.06 (≈ 0.107 µM) | 0.03 (≈ 0.0534 µM) | ≤ 0.03 | ≤ 0.03 | CC50 at 72 h [11]: 64 µg/mL (≈ 114 µM); MIC90 (Pseudomonas aeruginosa): 1 µg/mL (≈ 1.78 µM); MIC90 (Klebsiella aerogenes): ≤ 0.03 µg/mL; MIC90 [16]: 2 µg/mL (≈ 3.56 µM); MIC90 (Proteus mirabilis): ≤ 0.03 µg/mL |
| O=C1C(=O)N(CCCOC(=O)c2cn(C3CC3)c3cc(N4CCN(CCCN5C(=O)C(=O)c6ccccc65)CC4)c(F)cc3c2=O)c2ccccc21 | 64 (≈ 90.7 µM) | 64 (≈ 90.7 µM) | 32 (≈ 45.3 µM) | 128 (≈ 181 µM) | 64 (≈ 90.7 µM) | 128 (≈ 181 µM) | 4 (≈ 5.67 µM) | > 128 | 64 (≈ 90.7 µM) | 64 (≈ 90.7 µM) | > 128 | 64 (≈ 90.7 µM) | > 128 | 12.5 (≈ 17.7 µM) | > 128 | > 128 | 128 (≈ 181 µM) | 64 (≈ 90.7 µM) | 16 (≈ 22.7 µM) | 128 (≈ 181 µM) | CC50 at 72 h [11]: 32 µg/mL (≈ 45.3 µM); MIC90 (Pseudomonas aeruginosa): > 128 µg/mL; MIC90 (Klebsiella aerogenes): 64 µg/mL (≈ 90.7 µM); MIC90 [16]: > 128 µg/mL; MIC90 (Proteus mirabilis): 64 µg/mL (≈ 90.7 µM) |
| NNC(=O)c1ccncc1 [ISONIAZID] |  |  |  |  |  |  |  |  |  |  |  |  |  | 0.05 (≈ 0.365 µM) |  |  |  |  |  |  |  |
| C[C@H]1COc2c(N3CCN(C)CC3)c(F)cc3c(=O)c(C(=O)O)cn1c23.C[C@H]1COc2c(N3CCN(C)CC3)c(F)cc3c(=O)c(C(=O)O)cn1c23.O [LEVOFLOXACIN] | ≤ 0.03 | ≤ 0.03 | 0.125 | 0.125 | 1 | 0.125 | ≤ 0.03 | 16 | 0.5 | ≤ 0.03 | 0.125 | 0.125 | 64 |  | 1 | 1 | ≤ 0.03 | ≤ 0.03 | ≤ 0.03 | ≤ 0.03 | MIC90 (Pseudomonas aeruginosa): 2 µg/mL; MIC90 (Klebsiella aerogenes): 0.06 µg/mL; MIC90 [16]: 4 µg/mL; MIC90 (Proteus mirabilis): ≤ 0.03 µg/mL |
| CO[C@H]1/C=C/O[C@@]2(C)Oc3c(C)c(O)c4c(O)c(c(/C=N/N5CCN(C)CC5)c(O)c4c3C2=O)NC(=O)/C(C)=C\C=C\[C@H](C)[C@H](O)[C@@H](C)[C@@H](O)[C@@H](C)[C@H](OC(C)=O)[C@@H]1C [RIFAMPIN] |  |  |  |  |  |  |  |  |  |  |  |  |  | 0.39 (≈ 0.474 µM) |  |  |  |  |  |  |  |
